Bioassay records as filed in PubChem BioAssay.
This is a sample that favours compounds with a hit; in the whole collection about 3.1% have one here.
Cneo AK release: Cryptococcus neoformans lysis via adenylate kinase release | C. neoformans lysis, adenylate kinase release luminescence, 4 h; normalised: neutral wells 0, clomiphene wells 100 | lysis activity, % at 15 µM | 360,000 compounds, 0.2% hits | AID 651654;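 active = mean lysis activity across replicates of at least 80%, whatever share of replicates individually reach that level; inactive = mean lysis activity below 80%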
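Material: C. neoformans cells | Amount: Yeast cell density of 5 × 10^6 cells/mL | Medium: Fresh YPD growth medium | Dosing: Single dose | Times: Static 4 h at 37 °C with compound, 1 h detection | Detection: AK luminescence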
Ecoli rRNA inh: selective bacterial rRNA inhibition in E. coli. E. coli WT GFP vs humanized-ribosome RFP mutants, fluorescence, 24 h; active compounds read low; DMSO median 0, no signal -100. GFP signal change (wild-type ribosome), % (no concentration beside the values). 350,000 compounds, 1.6% hits;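 active = significant combined selectivity score with lowered wild-type GFP, culture density cut under 30%, mutant RFP and density less affected; inactive = any of these conditions unmet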
DENV2 CPE rescue: DENV2-induced cell death inhibition; 350,000 compounds, 1.7% hits; CPE inhibition, % at 9.99 µM; DENV2-infected cells, cytopathic effect rescue, plate reader; in the data active = CPE inhibition above about 20%, passing the limit was not always enough; inconclusive = no clear call, values can overlap the other calls; tested in BHK-21 cells;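 note: 0% = median of neutral control wells and 100% = median of positive control wells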
E-selectin induc: E-selectin induction on HUVECs; 260,000 compounds, 0.37% hits; HUVEC E-selectin immunofluorescence imaging; normalized: neutral wells 0, TNF-alpha wells 100; activation, % at 7.58 µM; AID 686992;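 active = mean E-selectin-positive cell signal at least 10% of the positive control, reached in at least 60% of replicates, without over 20% cell loss; inconclusive = no rule given, readout overlaps actives, possibly toxicity-flagged; inactive = the rest, including those meeting only one limit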
Target sequence (P16581 whole entry, looked up): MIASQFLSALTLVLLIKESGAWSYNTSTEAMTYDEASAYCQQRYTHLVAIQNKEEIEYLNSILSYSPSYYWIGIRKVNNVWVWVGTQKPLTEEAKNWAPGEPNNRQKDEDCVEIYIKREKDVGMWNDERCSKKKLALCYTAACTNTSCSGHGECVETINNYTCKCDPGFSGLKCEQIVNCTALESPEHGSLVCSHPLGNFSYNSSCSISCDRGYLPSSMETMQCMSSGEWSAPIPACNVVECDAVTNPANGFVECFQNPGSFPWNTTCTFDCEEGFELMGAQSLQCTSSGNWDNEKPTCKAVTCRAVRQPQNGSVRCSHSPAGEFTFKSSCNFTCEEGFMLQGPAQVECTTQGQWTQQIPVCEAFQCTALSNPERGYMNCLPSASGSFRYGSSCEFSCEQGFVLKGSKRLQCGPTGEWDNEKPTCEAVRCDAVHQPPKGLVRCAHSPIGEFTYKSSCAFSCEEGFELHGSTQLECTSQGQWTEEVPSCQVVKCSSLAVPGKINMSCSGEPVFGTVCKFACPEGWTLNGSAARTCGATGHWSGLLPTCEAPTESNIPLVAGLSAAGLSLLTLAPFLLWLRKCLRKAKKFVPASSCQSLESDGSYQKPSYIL
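Assay system: HUVEC, human umbilical vein endothelial cells / Amount: 3,000 HUVEC/well / Controls: TNF-alpha positive control, DMSO neutral control / Compound dosing: single concentration / Medium: EGM-2 over gelatin coat / Evaluation: percent E-selectin-positive cells / Signal: immunofluorescence imaging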
miR-122 sensor: inhibitors of miR-122 in Huh7 cells | Huh7 miR-122 Renilla luciferase sensor, 48 h; neutral wells = 0, positive control = 100 | activation (reporter increase), % at 12.5 µM | 340,000 compounds, 0.3% hits;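 active = mean replicate activation score at least 90 and every replicate individually at or above 90; inconclusive = only one of the two criteria met; inactive = neither criterion met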;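 note: higher luciferase means less miR-122 activity so hits act as miR-122 inhibitors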
Starred values were filed as active, the others as inactive; ? = inconclusive; · = not tested or not shown; ! = not active in a repeat; [ ] = remark or other dose.

SMILES | Cneo AK release | Ecoli rRNA inh | DENV2 CPE rescue | E-selectin induc | miR-122 sensor
COCC(=O)Nc1ccc(N2CCOCC2)c(S(=O)(=O)Nc2ccc(OC)cc2)c1 | 0 | 16 | -2 | -1 | 76
CCc1ccc(C(=O)NNc2ccccc2F)cc1 | -1 | · | 9 | 0 | -3
Cc1ccc(CS(=O)Cc2ccc(C(=O)NCCc3ccccc3)o2)cc1 (centres undefined) | 4 | -22* | -2 | 0 | ·
CC(=O)N1C[C@H]2CON(C)[C@H]2C[C@H]1c1cccc(-c2ccc(C#N)cc2)c1 | 5 | 5 | 21* | 2 | -9
Cc1cccc(S(=O)(=O)N2[C@@H]3Cn4c(cccc4=O)[C@H]2[C@@H](C(=O)NC2CCC2)[C@@H]3CO)c1 | -1 | 1 | 14 | 0 | -4[16.7 µM]
O=[N+]([O-])c1ccccc1OCc1nc(-c2cccs2)no1 | · | 6 | 23* | 1 | ·
CCC(=O)Nc1ccc2c(c1)C(=O)N(C)C[C@H](OC)[C@@H](C)CN(C(C)=O)[C@@H](C)CO2 | 0 | 0 | 54* | 0 | 0[16.7 µM]
CCS(=O)(=O)N1CCCCN2[C@@H](CO)[C@@H](c3ccc(-c4ccccc4F)cc3)[C@@H]2C1 | 0 | 1 | 16 | 0 | -2[16.7 µM]
C[C@H](CO)N1C[C@H](C)[C@H](CN(C)C)Oc2cc(C3=CCCCC3)ccc2S1(=O)=O | · | 2 | · | 0 | -8[16.7 µM]
COc1ccc(C(=O)Nc2cccc(/C=C(\CCC(=O)O)c3nc4ccccc4s3)c2)cc1 | -2 | -19 | -6 | 4 | 4
CSC1=NCCN1C(=O)Cc1ccc(-c2ccccc2)cc1 | · | -19* | -4 | · | ·
CNC[C@@H]1OCCCC[C@H](C)Oc2ccc(NS(=O)(=O)c3ccc(C)cc3)cc2C(=O)N([C@@H](C)CO)C[C@H]1C | 15 | 9 | -3 | 0 | 5[16.7 µM]
CC(=O)N1[C@@H]2c3ccc(-c4cccc(F)c4)c(=O)n3C[C@@H]2[C@@H](CO)[C@@H]1C(=O)NCCCN(C)C | -2 | 7 | 10 | -2 | ·
CCOC(=O)CCCc1ccc(/C(C)=N/NC(N)=S)cc1 | · | -44* | -8 | · | ·
CO[C@H]1CN(C)C(=O)c2cc(NC(=O)Nc3ccccc3)ccc2OC[C@@H](C)N(CC2CC2)C[C@H]1C | -5 | 2 | 8 | 0 | 24[16.7 µM]
Cc1ccc(NC(=S)NC2CCSc3ccccc32)cc1 (centres undefined) | 8 | -44* | 3 | 14 | ·
COCC(=O)N1C[C@H](C)[C@H](OC)CN(C)C(=O)c2ccc(NC(=O)NC(C)C)cc2OC[C@@H]1C | 80* | 2 | 3 | 0 | 23[16.7 µM]
CNC[C@H]1OCCCC[C@@H](C)Oc2ccc(NS(=O)(=O)c3c(C)noc3C)cc2C(=O)N([C@H](C)CO)C[C@H]1C | -22 | 3 | -12 | 0 | 11[16.7 µM]
CC1(C)Cc2c(cnn2-c2ccc(F)cc2)C(NC(=O)c2ccc(=O)oc2)C1 (centres undefined) | 1 | 9 | 70* | 0 | 1
CCOC(=O)N1CCN(c2c(N3CCOCC3)c(=O)c2=O)CC1 | -1 | 7 | 0 | 204* | -8
Cc1nc(-c2ccc(NC(=O)c3ccccc3C)cc2)cs1 | -10 | -27* | 4 | -3 | -3
c1ccc(-c2cn(-c3ccccc3)c3[n+]2CCS3)cc1 | 1 | -10 | · | 3 | 5
Cc1ccc(C(=O)NC(=C(Cl)Cl)S(=O)(=O)c2ccc(Cl)cc2)cc1 | · | -24* | 0 | · | ·
C[C@H](CO)N1C[C@H](C)[C@@H](CN(C)C(=O)c2ccccn2)Oc2cc(C#Cc3ccccc3)ccc2S1(=O)=O | -1 | -10 | -8 | 0 | 11[16.7 µM]
CO[C@H]1CN(C)C(=O)c2cc(NC(C)=O)ccc2OC[C@H](C)N(C(=O)CC2CC2)C[C@@H]1C | -2 | 1 | 36* | 0 | 6[16.7 µM]
COc1ccc(NC(=O)N(C)C[C@H]2Oc3ccc(NC(=O)CCN4CCOCC4)cc3C(=O)N([C@H](C)CO)C[C@@H]2C)cc1 | -2 | 1 | 52*! | 0 | 1[16.7 µM]
CCOC(=O)Cn1c(=O)oc2cc(S(=O)(=O)N(C)c3cccc(C)c3)ccc21 | · | -22* | 0 | 3 | ·
O=C(Cc1cccnc1)N1CC(=O)N2[C@H](CO)[C@@H](c3ccc(-c4cccc(F)c4)cc3)[C@@H]2C1 | · | 4 | · | · | ·
CCCC(=O)Nc1ccc2c(c1)C(=O)N(C)[C@H]1CC[C@@H](CC(=O)NCc3ccccc3Cl)O[C@H]1CO2 | -3 | -5 | 11 | 0 | 60[16.7 µM]
